MrgX1 antagonist – antagonists of human MrgX1 receptor, primary screen, HEK293 cells, Fluo-4 calcium flux. Mas-related G-protein coupled receptor member X1 (Homo sapiens), Q96LB2. BAM8-22 antagonism; hits give low values. B-score at 10 µM. hit rate 1.3% among 310,000;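 active = calcium-response B-score plate-corrected more than 3 library SD below zero, starting fluorescence within 5 deviations, no agonist response on first addition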;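 also: peak minus trough fluorescence over baseline after final BAM8-22 challenge near maximal dose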
RGS4 inh – RGS4 inhibitors, primary screen, cell-based, HEK293 M3R inducible RGS4, calcium flux. AID 463165, 2010. B-score at 10 µM. Regulator of G-protein signaling 4 (Homo sapiens), P49798. Fluo-4 calcium flux; hits give high values; triggered by carbachol at its EC20. hit rate 0.45% among 310,000;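 active = B-score, a plate-corrected calcium signal, over three deviations above library mean, with baseline fluorescence within five deviations of library mean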;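 also: RGS4 expression induced by doxycycline in cells with stable M3 receptor; B-score is computed from the integrated fluorescence ratio over baseline after carbachol; higher B-score means a larger calcium signal and so more RGS4 inhibition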
Target sequence (P49798 whole entry, looked up): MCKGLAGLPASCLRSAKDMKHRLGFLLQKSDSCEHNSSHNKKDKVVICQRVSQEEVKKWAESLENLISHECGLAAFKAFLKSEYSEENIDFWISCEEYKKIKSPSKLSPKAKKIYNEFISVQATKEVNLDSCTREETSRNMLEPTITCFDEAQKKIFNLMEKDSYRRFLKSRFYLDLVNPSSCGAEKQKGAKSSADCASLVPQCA
RGS4 pot – RGS4 potentiators or activators, primary screen, cell-based, HEK293 M3R inducible RGS4, calcium flux; carbachol calcium flux Fluo4; hits give low values; B-score at 10 µM; hit rate 0.92% among 310,000; AID 463111, 2010;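 active = B-score of the integrated calcium signal more than 4 SD below the library mean, with starting fluorescence not abnormally high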;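 also: negative B-score means reduced calcium response which marks RGS4 activation or potentiation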
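Reagent: ECmax carbachol challenge; Test system: M3R-expressing HEK293 line, RGS4 induced by doxycycline; Schedule: overnight RGS4 induction, 30 min dye load 37 °C, 20 min compound RT; Detection: calcium dye Fluo4 fluorescence; Read-out: Agonist-evoked peak-minus-minimum fluorescence over baseline, integrated ratio, B score.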
MrgX1 allo act – positive allosteric modulators of MrgX1, primary screen, HEK293 cells, Fluo-4 calcium flux; Mas-related G-protein coupled receptor member X1 (Homo sapiens), Q96LB2; B-score at 10 µM; hit rate 0.63% among 310,000; FDSS; hits give high values;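 active = plate-corrected calcium response at least 3 library SD above typical, normal starting fluorescence, not activating the receptor alone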;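 also: compound read alongside a low EC10 to EC30 dose of BAM8-22 agonist; peak minus trough fluorescence over baseline measured at the second addition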
MrgX1 ag – agonists of human MrgX1 receptor, primary screen, HEK293 cells, Fluo-4 calcium flux. Mas-related G-protein coupled receptor member X1 (Homo sapiens), Q96LB2. Fluo-4 calcium fluorescence, agonist mode; hits give high values. B-score at 10 µM. hit rate 0.44% among 310,000. AID 588627, 2011;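 active = calcium response B-score plate-corrected fluorescence ratio at least 3 library SD, with starting fluorescence B-score inside 5 SD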
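Material: MrgX1-expressing HEK293 cells / Dosing: compound as first of three additions / Incubation: overnight seeding, then 1 h dark dye loading / Signal: Fluo-4 NW calcium fluorescence / Evaluation: B-scored fluorescence response ratio / Benchmarks: positive and negative control wells on each plate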
* = called active by the depositor; i = inactive; x = no result shown. The list is not random: actives were taken first. Their share in the collection is about 3.5%.

SMILES	MrgX1 antagonist	RGS4 inh	RGS4 pot	MrgX1 allo act	MrgX1 ag
COc1ccc(C(=O)c2sc(Nc3ccccc3)nc2N)cc1OC	i	i	i	i	i
CC(C)(C)CC(=O)NC(=S)Nc1ccccc1[N+](=O)[O-]	-5.7*	i	i	i	i
Cc1nc(N/N=C/c2ccc(O)cc2)c2cnn(-c3ccccc3)c2n1	-7.5*	i	i	i	i
Cc1ccc(NC(=O)C2C3CCC(O3)C2C(=O)O)cc1Cl (stereo not drawn)	i	i	i	i	i
Cc1ccccc1OCC(=O)NNC(=O)C1CCN(c2ncnc3sc(C)c(C)c23)CC1	i	i	i	i	i
OC(c1cccs1)(c1cccs1)C1C[N+]2(CF)CCC1CC2 (stereo not drawn)	i	i	-8.4*	i	i
C/C(=N/Nc1ccc([N+](=O)[O-])cc1)c1ccc(C)cc1C	i	i	i	i	i
Cc1ccc(-c2cc(C(=O)Nc3cccnc3)c3ccccc3n2)o1	i	i	i	i	i
CCn1nc(C)c(/C=N/NC(=O)c2ccoc2C)c1C	-5.6*	i	i	i	i
COc1ccc(C(CC(=O)Nc2ccccn2)N2Cc3ccccc3C2=O)cc1OC (stereo not drawn)	i	i	i	i	i
COC(=O)c1cc(-c2ccc(Br)cc2)on1	i	i	i	i	i
COc1ccc(Oc2ccc(/C=C/C(=O)c3ccc(O)cc3)cc2[N+](=O)[O-])cc1	-5.4*	i	i	i	i
COc1ccc(N(C(C)C(=O)Nc2cccnc2)S(C)(=O)=O)cc1 (stereo not drawn)	i	i	i	i	i
CCOc1ccc(NC(=O)CN(C)C(=O)CC(NC(=O)c2ccccc2)c2ccccc2)cc1OCC (stereo not drawn)	i	i	i	i	36*
CCNc1nc(NCC)nc(SCCOC(=O)c2ccccc2)n1	i	i	i	i	42*
N=C1/C(=C\c2ccc(-c3cccc(C(=O)O)c3)o2)C(=O)N=C2SC=C(c3ccccc3)N12	i	i	i	7.1*	i
c1cncc(-c2nc(NCCCn3ccnc3)c3ccccc3n2)c1	i	i	-7*	i	i
CN(C)CCCN(C(=O)c1ccc(S(=O)(=O)N(C)C2CCCCC2)cc1)c1nc2ccc(F)cc2s1	i	i	i	i	i
Cc1ccc(C(=O)NCC(=O)N/N=C/c2cccs2)cc1C	i	i	i	i	i
CC(=O)Nc1sc2c(c1-c1nc3ccccc3s1)CCN(C(C)C)C2	i	x	x	i	27*
Cc1oc2c(cc(NS(=O)(=O)c3ccc(F)cc3)c3ccccc32)c1C(=O)O	i	i	i	i	i
Cc1ccc(C)c(OC(=O)CN2C(=O)c3ccccc3C2=O)c1	i	i	i	i	i
COc1c(O)c(=O)n2c3ccccc3c3ccnc1c32	i	i	i	37*	i
C[n+]1ccccc1/C=C/c1cc(Br)ccc1O	i	i	-8.5*	i	i
CCc1ccc(NC(=O)c2nc(S(=O)(=O)Cc3ccccc3)ncc2Cl)cc1	i	i	i	i	i
CCCN1CCN(CCCNC(=O)CN2C(=O)C(CC)Oc3ccccc32)CC1 (stereo not drawn)	i	i	i	i	i
COc1ccc(NS(=O)(=O)c2ccc3oc(=O)c4[nH]c(=O)c(=O)n(C)c4c3c2)cc1	i	i	i	i	i
Cc1noc(C)c1COc1ccc(C(=O)Nc2cccnc2)cc1	x	i	-7.4*	x	x
O=C(Nn1cnc2ccccc2c1=O)C1CCCCC1	-7.5*	i	i	i	i
C=C(C)CSc1nc2sc3c(c2c(=O)n1-c1ccc(C)cc1)CCN(C)C3	x	i	-10*	x	x

Assay outcomes from PubChem.
